From ChEMBL document CHEMBL1649302, “New small-molecule inhibitor class targeting human immunodeficiency virus type 1 virion maturation” (Antimicrob Agents Chemother, 2009)
Active and inactive are the calls of the source. No cut-off for these calls is given here.

What was measured:
[1] = test system: Human immunodeficiency virus 1; experiment: Antiviral activity against HIV1 NL4-3 infected in human PM1 cells assessed as inhibition of viral p24 antigen production after 5 days; type: functional, organism-based; conditions: Human immunodeficiency virus 1, NL4-3, PM1, 120 h
Method in brief: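 PM1 cells (NL4-3, Ba-L) or MT-2 cells (92HT594, 92HT599) were infected at MOI 0.16 for 2 h and washed. They were plated at 1 × 10⁴ cells/well (2 × 10⁵/ml) onto half-log compound dilutions. Supernatant p24 was quantified by ELISA at day 5. EC50 was the concentration giving a 50% decrease versus infected, compound-free cells.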

[2] = test system: Human immunodeficiency virus 1; experiment: Antiviral activity HIV1 NL4-3 infected in human PBMC after 7 days by scintillation counting; type: functional, organism-based; conditions: Human immunodeficiency virus 1, NL4-3, 168 h
Method in brief: (§1)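 PBMCs came from buffy coats pooled from 3–4 seronegative donors, were PHA-stimulated (1.5 μg/ml, 3 days) and frozen. Thawed cells were infected 1 h at 37°C with virus input set by TCID50, then pelleted and resuspended in IL-2 (10 ng/ml). They were plated at 4 × 10⁵ cells/ml onto compounds for 7 days at 37°C. Supernatant RT activity was measured by Quan-T-RT scintillation assay.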

[3] = test system: Human immunodeficiency virus 1; experiment: Antiviral activity against HIV1 harboring capsid I201V mutant protein assessed as inhibition of virion maturation-associated CA/SP1 processing; type: functional, organism-based
Method in brief: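 HEK 293 cells were transfected with pNL4-3 CAI201V, pNL4-3 or mock, with or without compound at various concentrations, and supernatants collected 72 h later. Supernatants were clarified at 200 × g, and virions pelleted through a 20% sucrose–PBS cushion (20,000 × g, 3 h, 4°C) and lysed. Proteins were run on 4–12% Bis-Tris/MOPS gels and immunoblotted with anti-p24 (1:1,000) to detect CA/SP1 p25 versus p24.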

[4] = Therapeutic index, ratio of CC50 for human PBMC to EC50 for HIV1 91US005 infected in human PBMC; conditions: read-out: TI
Method in brief: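 TI was the mean PBMC CC50 divided by the mean EC50 from the 7-day PBMC reverse transcriptase assay.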

[5] = Therapeutic index, ratio of CC50 for human PBMC to EC50 for HIV1 WEJO infected in human PBMC; conditions: read-out: TI
Method in brief: (§2)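 PHA-stimulated (4 μg/ml, 48 to 72 h) PBMCs pooled from at least two seronegative donors, kept with 20 U/ml IL-2, plated at 5 × 10⁴ cells/well. Infected with clinical isolate (final MOI ≅0.1) alongside nine compound concentrations in triplicate wells, 7 days. Supernatant reverse transcriptase activity measured. TI is mean PBMC CC50 divided by mean EC50.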

[6] = test system: Human immunodeficiency virus 1; experiment: Antiviral activity HIV1 93BR021 infected in human PBMC after 7 days by scintillation counting; type: functional, organism-based; conditions: Human immunodeficiency virus 1, 93BR021, 168 h
Method in brief: (§3)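 Fresh PBMCs from HIV/HBV-seronegative donors were PHA-stimulated (4 μg/ml, 48–72 h) and kept with IL-2 (20 U/ml), with at least two donors pooled. Cells were seeded at 5 × 10⁴/well and infected (final MOI ≅0.1) with nine compound concentrations in triplicate wells. After 7 days, reverse transcriptase activity was measured in cell-free supernatant.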

[7] = test system: Human immunodeficiency virus 1; experiment: Antiviral activity HIV1 98IN022 infected in human PBMC after 7 days by scintillation counting; type: functional, organism-based; conditions: Human immunodeficiency virus 1, 98IN022, 168 h; method in brief: as §1
[8] = test system: Human immunodeficiency virus 1; experiment: Antiviral activity HIV1 92TH026 infected in human PBMC after 7 days by scintillation counting; type: functional, organism-based; conditions: Human immunodeficiency virus 1, 92TH026, 168 h; method in brief: as §3
[9] = test system: Human immunodeficiency virus 1; experiment: Antiviral activity HIV1 92HT599 infected in human PBMC after 7 days by scintillation counting; type: functional, organism-based; conditions: Human immunodeficiency virus 1, 92HT599, 168 h; method in brief: as §1
[10] = Therapeutic index, ratio of CC50 for human PM1 cells to EC50 for HIV1 Ba-L infected in human PM1 cells; type: cell-based; conditions: read-out: TI
Method in brief: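 PM1 cells infected at MOI 0.16 for 2 h, washed, then seeded at 1 × 10⁴ cells/well on half-log compound dilutions. After 5 days, supernatant p24 antigen was quantified by ELISA kit. EC50 is the concentration halving p24 versus infected untreated cells. CC50 was measured in PM1 cells by XTT formazan at 450 nm. TI is CC50 divided by EC50.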

[11] = Therapeutic index, ratio of CC50 for human PBMC to EC50 for HIV1 92BR014 infected in human PBMC; conditions: read-out: TI; method in brief: as §2

Question: With `CC(C)(C)c1ccc(C(Cn2cccc(C(F)(F)F)c2=O)NC2Cc3ccccc3C2)cc1` (stereo unspecified) as the molecule, how does the EC50 [1] read?
Answer: The EC50 was 30 nM.

Question: And the EC50 [2]?
Answer: Its EC50 is 110 nM.

Question: What about the inhibition [3] of the same molecule?
Answer: The inhibition was “inactive”.

Question: And the selectivity ratio [4]?
Answer: The selectivity ratio was < 1.

Question: What about the selectivity ratio [5] of the same molecule?
Answer: Its selectivity ratio is 11.

Question: And the EC50 [6]?
Answer: Its EC50 is 40 nM.

Question: And the EC50 [7]?
Answer: Its EC50 is 1300 nM.

Question: And the EC50 [8]?
Answer: The EC50 was > 17000 nM.

Question: And the EC50 [9]?
Answer: The EC50 was 1400 nM.

Question: What about the selectivity ratio [10] of the same molecule?
Answer: Its selectivity ratio is 4.

Question: And the selectivity ratio [11]?
Answer: Its selectivity ratio is 2.
